Source: PubChem (several laboratories)
A selection: hits, their analogues and other compounds. The true share with any hit is near 1.8%.
Gli-Sufu block: Gli-Sufu pathway antagonism | Sufu-KO-LIGHT fibroblasts, Gli luciferase reporter luminescence | hit rate 0.74% among 340,000 | inhibition, % at 5 µM | AID 588413;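 active means inhibition above about 55%, limit read from the data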;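 further: 0% = DMSO-treated cells and 100% = wells with medium but no cells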
GalR3 antag: blocks the human galanin receptor 3; HEK293 GalR3-CNG cAMP membrane potential fluorescence; galR3 body fused to GalR1 C-terminus; inhibition, % at 3 µM; hit rate 0.44% among 360,000;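 active means inhibition above the screen-wide average plus 3 SD, cut at about 13% in these data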;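 further: forskolin and galanin both at EC90 stimulate the cells; cAMP rise reported by CNG channel membrane potential dye signal; 0% = forskolin plus galanin with DMSO and 100% = forskolin alone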
Target sequence (O60755 1-299 limits assumed): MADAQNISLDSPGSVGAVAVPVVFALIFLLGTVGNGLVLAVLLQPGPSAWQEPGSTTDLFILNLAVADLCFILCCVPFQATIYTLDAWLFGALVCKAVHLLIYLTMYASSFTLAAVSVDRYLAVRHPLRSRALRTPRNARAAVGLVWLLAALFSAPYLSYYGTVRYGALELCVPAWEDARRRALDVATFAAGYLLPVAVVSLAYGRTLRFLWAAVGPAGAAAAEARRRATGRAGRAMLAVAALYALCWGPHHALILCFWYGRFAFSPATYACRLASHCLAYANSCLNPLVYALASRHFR
NR2E3 ag-1: activates human photoreceptor nuclear receptor NR2E3; Q9Y5X4; GST-NR2E3/biotin-RetCOR TR-FRET, 1536-well; inhibition of corepressor binding, % at 4.78 µM; hit rate 0.12% among 320,000; AID 2300;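 active means percent inhibition above the cutoff of mean plus 3 SD of all tested compounds, set per screening campaign, cut at about 20% in these data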;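 further: 0% = DMSO wells and 100% = biotin wells as full block of FRET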
Target sequence (Q9Y5X4 whole entry, looked up): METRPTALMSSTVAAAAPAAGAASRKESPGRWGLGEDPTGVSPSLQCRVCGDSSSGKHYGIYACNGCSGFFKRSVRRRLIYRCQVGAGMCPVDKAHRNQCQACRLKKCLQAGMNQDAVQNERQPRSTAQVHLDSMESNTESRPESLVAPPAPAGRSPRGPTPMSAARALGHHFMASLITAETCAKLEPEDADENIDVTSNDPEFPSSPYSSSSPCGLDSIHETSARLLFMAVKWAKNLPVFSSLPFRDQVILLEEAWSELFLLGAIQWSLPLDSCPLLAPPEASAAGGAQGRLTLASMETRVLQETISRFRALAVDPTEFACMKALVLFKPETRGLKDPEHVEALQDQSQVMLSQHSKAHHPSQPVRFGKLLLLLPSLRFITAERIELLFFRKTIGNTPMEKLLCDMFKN
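Material: NR2E3–RetCOR corepressor complex / Amount: 1.35 nM GST-NR2E3 / Medium: Tris pH 7.5 / Compound: single nominal compound dose of 4.8 µM / Incubation: 5 h at 4 °C / Technique: TR-FRET, Eu(K)-anti-GST donor, streptavidin-D2 acceptor, ex 340, em 617/671 nm / Read-out basis: percent loss of FRET ratio relative to control wells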
Jurkat NFkB inh: inhibitors of the PMA/ionomycin-induced NF-kB reporter in Jurkat cells; PMA/ionomycin-induced NF-kB luciferase reporter, luminescence; inhibition, % at 4 µM; hit rate 0.53% among 330,000; AID 435003; in the data active means inhibition above about 50%
NR2E3 ag-2: agonists of human NR2E3 nuclear receptor; CHO-S Gal4-NCOR/VP16-NR2E3 two-hybrid, luciferase; Q9Y5X4; inhibition of corepressor binding, % at 3.98 µM; hit rate 0.35% among 360,000;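 active means inhibition above the mean of all tested compounds plus 3 SD, cut at about 70% in these data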;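 further: 0% = DMSO with NR2E3 transfected cells and 100% = cells lacking NR2E3 construct; higher means lower luciferase signal from less NR2E3 corepressor binding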
697 NFkB inh: inhibitors of the PMA/ionomycin-induced NF-kB reporter in 697 B cells. AID 435022. 697 B-cell NF-kB luciferase reporter, 16 h. inhibition, % at 4 µM. hit rate 0.33% among 330,000; in the data active means inhibition above about 35%
Gli antag conf: confirmation of Gli-SUFU pathway antagonists | shares compounds with Gli-Sufu block | Sufu-KO-LIGHT cells, Gli luciferase reporter, luminescence | inhibition, % at 5 µM | hit rate 40% among 2,500;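 active means mean inhibition at 5 µM reaching about 45%, limit read from the data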;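 further: plate controls were DMSO-treated cells for no effect and wells lacking cells for full effect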
Gli cytotox: counter-screen for Gli-SUFU antagonists: cytotoxicity | AID 651994 | hit rate 32% among 2,500 | shares compounds with Gli-Sufu block | cytotoxicity, % at 5 µM | Sufu-KO-LIGHT cells cytotoxicity, ATP luminescence;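 active means mean cytotoxicity at 5 µM above about 25%, limit read from the data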;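 further: cells exposed to compound overnight for roughly 16 to 18 hours; plate controls were DMSO wells with cells for no effect and medium without cells for full effect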
Wnt3a cs: Wnt3a reporter inhibition counter-screen; inhibition, % at 6.25 µM; Wnt-LIGHT cells, Wnt3a-driven luciferase reporter, luminescence; hit rate 20% among 2,500; shares compounds with Gli-Sufu block;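 active means mean inhibition above about 25%, limit read from the data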
* = called active by the depositor; · = no result given.

SMILES | Gli-Sufu block | GalR3 antag | NR2E3 ag-1 | Jurkat NFkB inh | NR2E3 ag-2 | 697 NFkB inh | Gli antag conf | Gli cytotox | Wnt3a cs
COc1cc(OC)c(NS(=O)(=O)c2ccc(Cl)c(C(=O)OC(C)C(=O)N3CCCC3)c2)cc1Cl (stereo not drawn) | 51 | -5 | -1 | 0 | 34 | -14 | 25 | 14 | -14
O=C(/C=C/Nc1ccc(F)cc1)c1cccs1 | -89 | -5 | 1 | -127 | -122 | -180 | · | · | ·
C[C@@H]1ON(C)[C@H]2C[C@H]3c4[nH]c5c(-c6ccccc6)cccc5c4CCN3C[C@@H]12 | · | -8 | · | · | · | · | · | · | ·
CCCc1cc(=O)[nH]c(SCC(=O)NC2CC2)n1 | 52 | -7 | · | 3 | -8 | 8 | 10 | -3 | -3
CCCCOC(=O)NC1CCc2cc(OC)c(OC)c(OC)c2-c2ccc(SC)c(=O)cc21 (stereo not drawn) | 64* | 4 | · | · | 27 | · | 54* | 64* | 0
CC(C)NC(=O)OC[C@@H]1CSCCS(=O)(=O)N1 | · | -3 | · | · | · | · | · | · | ·
Cc1cc(C)c2c(=O)[nH]c(SCc3ccccc3)nc2n1 | -4 | -4 | 5 | -19 | 8 | -16 | · | · | ·
CCOC(=O)C1(CC2CCCCO2)CCN(Cc2cc3ccccc3[nH]2)CC1 (stereo not drawn) | 59* | -2 | 4 | -6 | 35 | -11 | 23 | 2 | -43
Cc1csc(NC(=O)c2cc3c(s2)CCCC3)n1 | -182 | 3 | 2 | -111 | -111 | 34 | · | · | ·
O=C(NCc1ccc(Cl)cc1Cl)C1CCN(S(=O)(=O)c2ccc3c(c2)OCCCO3)CC1 | 63* | -1 | 7 | -2 | 5 | 9 | -1 | -6 | -47
N=c1c(-c2nc3ccccc3[nH]2)cc(C(=O)c2ccco2)nn1-c1ccccc1 | 62* | -4 | 3 | 5 | 2 | -13 | 35 | 6 | -118
CC(C)N(CCCNC(=O)c1nn(C)c2c1CS(=O)(=O)c1ccccc1-2)Cc1ccccc1 | 61* | 2 | 5 | -3 | -15 | -3 | 24 | 18 | -9
Cc1ccc(C[n+]2cccc(-c3ccccc3)c2)c(C)c1 | 84* | -2 | 2 | 19 | -6 | 28 | 84* | 21 | 56*
O=C(CCN1C(=O)/C(=C/c2ccc(F)cc2)SC1=S)NNC(=O)c1ccncc1 | -9 | -6 | -2 | 11 | -61 | 10 | · | · | ·
CCOc1ccc(CN(C)C(=O)CNC(=O)c2ccc(Br)o2)cc1OC | 48 | -7 | 3 | 2 | -2 | 8 | · | · | ·
O=C(COc1cc2oc(=O)cc(-c3ccccc3)c2cc1Cl)NCc1ccccn1 | 53 | 1 | 0 | 5 | -11 | 2 | 7 | 22 | 8
CC(=O)c1sc(NC(=O)c2ccco2)nc1-c1ccccc1 | -55 | · | 5 | -14 | -139 | -63 | · | · | ·
Cc1cccc2sc(NC(=O)c3ccc(Cl)s3)nc12 | -23 | 1 | 7 | -9 | -69 | -56 | · | · | ·
CCN1CCN(C(=O)/C=C/c2ccc(OC)cc2)CC1 | 60* | -4 | 2 | -14 | -2 | -32 | 28 | 27* | -4
CCOC(=O)Cn1c(COc2ccccc2OC)[n+](C)c2ccccc21 | 52 | 0 | 1 | 8 | -23 | 3 | 18 | 14 | 18
O=C(CN(Cc1ccccc1)C(=O)CCC(=O)Nc1nccs1)NCC1CCCO1 (stereo not drawn) | 50 | -7 | 4 | -17 | -3 | 22 | 14 | 7 | 8
CN1C(=O)C2(NCCc3c2[nH]c2ccccc32)c2ccccc21 (stereo not drawn) | 1 | -1 | 2 | -3 | -2 | 21 | · | · | ·
CC(C)c1nnc(NC(=O)CC(=O)Nc2ccccc2C(=O)O)s1 | 52 | 4 | 0 | -2 | -22 | 15 | 44 | -5 | 48*
CC1=C(C(N)=O)C(c2cccnc2)n2nc(SCc3ccccc3Cl)nc2N1 (stereo not drawn) | 58* | · | 4 | -13 | 15 | -3 | 10 | 7 | -12
CC(C)CC1(C(=O)NCCc2c[nH]c3ccccc23)C=CCN1C(=O)c1ccccc1 (stereo not drawn) | -6 | -6 | 8 | -15 | -39 | -18 | · | · | ·
SMILES | Gli-Sufu block | GalR3 antag | NR2E3 ag-1 | Jurkat NFkB inh | NR2E3 ag-2 | 697 NFkB inh | Gli antag conf | Gli cytotox | Wnt3a cs
CC(C)CN(C(=O)COC(=O)c1nc(Cl)ccc1Cl)c1c(N)n(Cc2ccccc2)c(=O)[nH]c1=O | -4 | 4 | -3 | 6 | -14 | 4 | · | · | ·
O=C(N[C@@H]1CCC(=O)N(CC[C@H](Sc2ccccc2)c2ccccc2)CC1)OCc1ccccc1 | 6 | -6 | -1 | -5 | 19 | -13 | · | · | ·
Cc1cc(C(=O)N2CCN(S(=O)(=O)c3ccc(C)c(C)c3)CC2)no1 | 5 | -5 | · | 9 | 21 | -19 | · | · | ·
COc1cccc(CC(=O)Nc2cc(S(=O)(=O)N3CCOCC3)ccc2OC)c1 | -2 | 0 | · | -5 | 10 | 12 | · | · | ·
NC(=O)c1ncn([C@@H]2O[C@H](C(=O)Nc3ccc(C(=O)N4CCCCC4)cc3)[C@@H](O)[C@H]2O)n1 | · | -4 | · | · | · | · | · | · | ·
[N-]=[N+]=NCC/C=C\C1NS(=O)(=O)OCC1O (stereo not drawn) | -11 | -6 | 1 | 13 | -23 | 17 | · | · | ·
COc1cc(C)c(CN2CCC(n3nccc3NC(=O)C3CCOC3)CC2)cc1C (stereo not drawn) | 59* | 3 | 1 | -25 | 2 | -4 | 14 | 7 | -13
O=C(N/N=C\c1cc(Cl)ccc1O)c1ccc(S(=O)(=O)N2CCCCC2)cc1 | 73* | 2 | -3 | 32 | -15 | -67 | 78* | 37* | 61*
O=c1[nH]c(-c2ccccc2)cn1C1CCN(Cc2ccc(-c3nc4ccccc4nc3-c3ccccc3)cc2)CC1 | · | -4 | · | · | · | · | · | · | ·
N#CC(c1ccc(O)cc1)c1ncc(C(F)(F)F)cc1Cl (stereo not drawn) | 0 | -6 | 4 | -6 | -6 | -8 | · | · | ·
O=S(=O)(c1ccc2c(c1)nc(COc1ccc(Cl)cc1)n2CC1CCCO1)N1CCOCC1 (stereo not drawn) | 60* | -2 | 6 | 1 | -8 | -23 | 45* | 9 | 33*
CC(C)N(CCCNC(=O)C1CCC(CNS(=O)(=O)c2ccccc2)CC1)Cc1ccccc1 (stereo not drawn) | 60* | -5 | -1 | -6 | 6 | -1 | 28 | 18 | -10
Cc1nc2ccc(NS(=O)(=O)c3ccc(F)c(C)c3)cc2[nH]1 | 62* | -13 | -1 | 27 | -13 | -21 | 49* | 21 | 27*
COC(=O)c1ccc(OCc2cc(=O)n3ccsc3n2)cc1 | 80* | 3 | 1 | -36 | 9 | -33 | 18 | 9 | 2
